The values below come from ChEMBL document CHEMBL1152672, “Side chain azasteroids and thiasteroids as sterol methyltransferase inhibitors in ergosterol biosynthesis” (2009).

Experiment [1] has as its target T1, Sterol 24-C-methyltransferase (Yarrowia lipolytica) (UniProt Q6C2D9).
T1 sequence (whole entry): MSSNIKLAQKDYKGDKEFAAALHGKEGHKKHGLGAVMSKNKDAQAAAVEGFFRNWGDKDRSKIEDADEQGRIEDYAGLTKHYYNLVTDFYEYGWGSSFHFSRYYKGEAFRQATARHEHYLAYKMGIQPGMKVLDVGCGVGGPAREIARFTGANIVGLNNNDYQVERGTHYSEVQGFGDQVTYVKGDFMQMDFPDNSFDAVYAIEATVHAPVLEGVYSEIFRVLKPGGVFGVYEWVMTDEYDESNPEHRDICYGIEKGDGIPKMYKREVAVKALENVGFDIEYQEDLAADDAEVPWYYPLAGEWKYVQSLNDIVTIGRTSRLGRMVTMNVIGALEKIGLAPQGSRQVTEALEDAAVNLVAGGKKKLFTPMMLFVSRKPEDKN
Description: Inhibition of Yarrowia lipolytica 24-SMT assessed as cholesta-5,7,24-trien-3-trimethylsilyl derivative at 0.06 ug/mL after 48 hrs by GC-MS analysis relative to untreated control. On the set-up: scale not given: the % may be the effect or the level left. The gist of the method:
(§1)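 Whole-cell sterol profiling. Y. lipolytica at 50,000 CFU/mL was exposed to compounds added from ethanol for 48 ± 2 h at 28 °C, and the MIC/2 and/or MIC/4 wells were used. Cells were pelleted and PBS-washed, then saponified in 1 M NaOH at 70 °C for 1 h. Sterols were extracted into TBME with a cholesterol internal standard and silylated to TMS ethers. GC-MS full scan, with each sterol given as % of total integrated quantifier-ion area.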

In experiment [2] the target is T1, Sterol 24-C-methyltransferase (Yarrowia lipolytica). As to the kind of experiment: Inhibition of Yarrowia lipolytica 24-SMT assessed as 5-dehydroepisterol-3-trimethylsilyl derivative at 0.06 ug/mL after 48 hrs by GC-MS analysis relative to untreated control. On the set-up: scale not given: the % may be the effect or the level left. In outline: as §1
Experiment [3] deals with Yarrowia lipolytica. Description: Antimicrobial activity against Yarrowia lipolytica after 48 hrs. It counts as functional. In outline:
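Broth dilution MIC per DIN 58940-84. Log-phase Y. lipolytica in yeast extract/peptone/glucose medium, counted against a 0.5 McFarland standard (A570) and seeded at 50,000 CFU/mL in 2 mL wells. Compounds added from ethanol; final concentrations 2 to 0.06125 µg/mL unless otherwise stated. Plates incubated 48 ± 2 h at 28 °C. MIC is the lowest concentration with no visible growth.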

The target in experiment [4] is T1, Sterol 24-C-methyltransferase (Yarrowia lipolytica). As to the kind of experiment: Inhibition of Yarrowia lipolytica 24-SMT assessed as dehydroergosterol-3-trimethylsilyl derivative at 0.06 ug/mL after 48 hrs by GC-MS analysis relative to untreated control. Set-up: scale not given: the % may be the effect or the level left. In outline:
as §1

Experiment [5] has the same target. As to the kind of experiment: Inhibition of Yarrowia lipolytica 24-SMT assessed as cholesta-7,24-dien-3-trimethylsilyl derivative at 0.06 ug/mL after 48 hrs by GC-MS analysis relative to untreated control. Set-up: scale not given: the % may be the effect or the level left. The gist of the method: as §1
Experiment [6] shares this target. Description: Inhibition of Yarrowia lipolytica 24-SMT assessed as 5-dehydroepisterol-3-trimethylsilyl derivative at 8 ug/mL after 48 hrs by GC-MS analysis relative to untreated control. On the set-up: scale not given: the % may be the effect or the level left. The gist of the method:
as §1

For experiment [7] the target is unchanged. Description: Inhibition of Yarrowia lipolytica 24-sterol C-methyltransferase assessed as ergosterol-3-trimethylsilyl derivative level at 2 ug/mL after 48 hrs by GC-MS analysis relative to untreated control. On the set-up: scale not given: the % may be the effect or the level left. In outline: as §1
Experiment [8] has the same target. As to the kind of experiment: Inhibition of Yarrowia lipolytica 24-SMT assessed as dehydroergosterol-3-trimethylsilyl derivative at 2 ug/mL after 48 hrs by GC-MS analysis relative to untreated control. Set-up: scale not given: the % may be the effect or the level left. In outline: as §1
The target is the same in experiment [9]. Description: Inhibition of Yarrowia lipolytica 24-SMT assessed as cholesta-5,7,24-trien-3-trimethylsilyl derivative at 2 ug/mL after 48 hrs by GC-MS analysis relative to untreated control. Set-up: scale not given: the % may be the effect or the level left. The gist of the method: as §1
Experiment [10] has the same target. As to the kind of experiment: Inhibition of Yarrowia lipolytica 24-SMT assessed as cholesta-7,24-dien-3-trimethylsilyl derivative at 2 ug/mL after 48 hrs by GC-MS analysis relative to untreated control. On the set-up: scale not given: the % may be the effect or the level left. The gist of the method:
as §1

Experiment [11] shares this target. As to the kind of experiment: Inhibition of Yarrowia lipolytica 24-SMT assessed as 5-dehydroepisterol-3-trimethylsilyl derivative at 2 ug/mL after 48 hrs by GC-MS analysis relative to untreated control. Set-up: scale not given: the % may be the effect or the level left. In outline:
as §1

Experiment [12] has the same target. As to the kind of experiment: Inhibition of Yarrowia lipolytica 24-SMT assessed as cholesta-5,7,24-trien-3-trimethylsilyl derivative at 8 ug/mL after 48 hrs by GC-MS analysis relative to untreated control. On the set-up: scale not given: the % may be the effect or the level left. In outline:
as §1

Experiment [13] has the same target. As to the kind of experiment: Inhibition of Yarrowia lipolytica 24-SMT assessed as dehydroergosterol-3-trimethylsilyl derivative at 8 ug/mL after 48 hrs by GC-MS analysis relative to untreated control. On the set-up: scale not given: the % may be the effect or the level left. The gist of the method: as §1
For experiment [14] the target is unchanged. As to the kind of experiment: Inhibition of Yarrowia lipolytica 24-SMT assessed as cholesta-7,24-dien-3-trimethylsilyl derivative at 8 ug/mL after 48 hrs by GC-MS analysis relative to untreated control. On the set-up: scale not given: the % may be the effect or the level left. In outline:
as §1

Experiment [15] shares this target. Description: Inhibition of Yarrowia lipolytica 24-SMT assessed as zymosterol-3-trimethylsilyl derivative level at 0.2 ug/mL after 48 hrs by GC-MS analysis relative to untreated control. Set-up: scale not given: the % may be the effect or the level left. In outline: as §1
The target is the same in experiment [16]. As to the kind of experiment: Inhibition of Yarrowia lipolytica 24-SMT assessed as cholesta-7,24-dien-3-trimethylsilyl derivative at 0.2 ug/mL after 48 hrs by GC-MS analysis relative to untreated control. Set-up: scale not given: the % may be the effect or the level left. The gist of the method: as §1
The target is the same in experiment [17]. As to the kind of experiment: Inhibition of Yarrowia lipolytica 24-SMT assessed as dehydroergosterol-3-trimethylsilyl derivative at 0.2 ug/mL after 48 hrs by GC-MS analysis relative to untreated control. Set-up: scale not given: the % may be the effect or the level left. The gist of the method:
as §1

The target is the same in experiment [18]. Description: Inhibition of Yarrowia lipolytica 24-SMT assessed as lanosterol-3-trimethylsilyl derivative at 0.2 ug/mL after 48 hrs by GC-MS analysis relative to untreated control. On the set-up: scale not given: the % may be the effect or the level left. The gist of the method: as §1
The target is the same in experiment [19]. As to the kind of experiment: Inhibition of Yarrowia lipolytica 24-SMT assessed as 5-dehydroepisterol-3-trimethylsilyl derivative at 0.2 ug/mL after 48 hrs by GC-MS analysis relative to untreated control. Set-up: scale not given: the % may be the effect or the level left. The gist of the method: as §1
Experiment [20] has the same target. As to the kind of experiment: Inhibition of Yarrowia lipolytica 24-SMT assessed as cholesta-5,7,24-trien-3-trimethylsilyl derivative at 0.2 ug/mL after 48 hrs by GC-MS analysis relative to untreated control. On the set-up: scale not given: the % may be the effect or the level left. The gist of the method:
as §1

Experiment [21] has the same target. Description: Inhibition of Yarrowia lipolytica 24-SMT assessed as 5-dehydroepisterol-3-trimethylsilyl derivative at 1 ug/mL after 48 hrs by GC-MS analysis relative to untreated control. Set-up: scale not given: the % may be the effect or the level left. The gist of the method: as §1
For experiment [22] the target is unchanged. As to the kind of experiment: Inhibition of Yarrowia lipolytica 24-SMT assessed as dehydroergosterol-3-trimethylsilyl derivative at 1 ug/mL after 48 hrs by GC-MS analysis relative to untreated control. Set-up: scale not given: the % may be the effect or the level left. The gist of the method: as §1
Experiment [23] has the same target. As to the kind of experiment: Inhibition of Yarrowia lipolytica 24-SMT assessed as cholesta-7,24-dien-3-trimethylsilyl derivative at 1 ug/mL after 48 hrs by GC-MS analysis relative to untreated control. Set-up: scale not given: the % may be the effect or the level left. The gist of the method:
as §1

For experiment [24] the target is unchanged. As to the kind of experiment: Inhibition of Yarrowia lipolytica 24-sterol C-methyltransferase assessed as cholesta-5,7,24-trien-3-trimethylsilyl derivative at 1 ug/mL after 48 hrs by GC-MS analysis relative to untreated control. Set-up: scale not given: the % may be the effect or the level left. The gist of the method:
as §1

Experiment [25] shares this target. Description: Inhibition of Yarrowia lipolytica 24-sterol C-methyltransferase assessed as ergosterol-3-trimethylsilyl derivative level at 0.06 ug/mL after 48 hrs by GC-MS analysis relative to untreated control. On the set-up: scale not given: the % may be the effect or the level left. In outline:
as §1

The target is the same in experiment [26]. As to the kind of experiment: Inhibition of Yarrowia lipolytica 24-SMT assessed as ergosterol-3-trimethylsilyl derivative level at 0.2 ug/mL after 48 hrs by GC-MS analysis relative to untreated control. On the set-up: scale not given: the % may be the effect or the level left. The gist of the method:
as §1

In experiment [27] the test system is Yarrowia lipolytica. Description: Antimicrobial activity against Yarrowia lipolytica by agar diffusion test. Format: functional, organism-based.

In brackets after ≈: the same amount, converted by molar mass. Activity calls are given as the source filed them. The calls are words filed in the database; no cut-off is given here.

In the case of `CCCCNC[C@@H](C)[C@H]1CC[C@H]2C3=CC[C@H]4C[C@@H](O)CC[C@]4(C)[C@H]3CC[C@]12C`, the Activity worked out at 47.9% in experiment [1], 4.7% in experiment [2], 42.4% in experiment [4] and 5% in experiment [5]. Also, the lowest concentration to inhibit growth in the experiment with Yarrowia lipolytica [3] (MIC) was 0.25 µg/mL (≈ 0.645 µM).

Consider `C[C@H](CNCCCN(C)C)[C@H]1CC[C@H]2C3=CC[C@H]4C[C@@H](O)CC[C@]4(C)[C@H]3CC[C@]12C`, for which the Activity in experiment [6] worked out at 2.3%; in [7], 2.7%; in [8], 66.4%; in experiment [9], 25.6%; in experiment [10] it was 2%; in experiment [11], 3.3%. The results for the Activity in experiment [12], in [13] and in experiment [14] were 65.4%, 27.2% and 5.1%, respectively. The MIC against Yarrowia lipolytica [3] is more than 2 µg/mL.

For `CC(C)C(C)NC[C@@H](C)[C@H]1CC[C@H]2C3=CC[C@H]4C[C@@H](O)CC[C@]4(C)[C@H]3CC[C@]12C` (mixture of isomers), the Activity in experiment [15] is 1.4%; in experiment [16], 2.4%; in [17], 73.3%; in experiment [18], 0.3%; in [19], 4.6%; in [20], 18%. For the same compound, in the experiment on Yarrowia lipolytica [3], the MIC came out at 0.5 µg/mL.

For the compound `C[C@H](CNCCN(C)C)[C@H]1CC[C@H]2C3=CC[C@H]4C[C@@H](O)CC[C@]4(C)[C@H]3CC[C@]12C`, the Activity in [21] was determined as 3.1%; in experiment [22], 24.3%; in experiment [23], 4.5%; in experiment [24], 68%. Besides, the MIC in the experiment on Yarrowia lipolytica [3] was more than 2 µg/mL.

Take `CCCNCC[C@@H](C)[C@H]1CC[C@H]2C3=CC[C@H]4C[C@@H](O)CC[C@]4(C)[C@H]3CC[C@]12C`: the Activity was 60.8% in [1]; 2.9% in experiment [2]; 25.9% in experiment [4]; 5% in experiment [25]; 5.4% in experiment [5]. In the experiment with Yarrowia lipolytica [3], this compound displayed an MIC of 0.25 µg/mL (≈ 0.645 µM).

For the compound `C[C@H](/C=C/c1cccc[n+]1C)[C@H]1CC[C@H]2C3=CCC4C[C@@H](O)CC[C@]4(C)[C@H]3CC[C@]12C.[I-]` (stereo not given in full), the Activity in experiment [1] came out at 2.2%; in experiment [2] it was 0.7%; in [16], 4.3%; in experiment [4] it was 82.1%; in [17], 7%; in experiment [18], 0.3%. Besides, the Activity is 4.1% in [26], 1% in experiment [19], 15% in experiment [25] and 83.4% in [20]. Besides, the MIC in the experiment on Yarrowia lipolytica [3] is 1 µg/mL.

Consider `C[C@H](/C=C/c1ccncc1)[C@H]1CC[C@H]2C3=CCC4C[C@@H](O)CC[C@]4(C)[C@H]3CC[C@]12C` (stereo not given in full), for which the MIC entry in the experiment on Yarrowia lipolytica [27] is “inactive”.
